According to ChEMBL document CHEMBL3525986, “Nicotinamide N-oxidation by CYP2E1 in human liver microsomes” (Drug Metab Dispos, 2013):

Substrate: NC(=O)c1cccnc1
Test: Drug metabolism in human liver microsomes assessed as CYP2E1-mediated nicotinamide N-oxide formation after 30 mins by HPLC analysis
Assay type: ADME
In short: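 Pooled human liver microsomes at 1 mg/ml in 0.1 M NaH2PO4, pH 7.4, with 1mM NADPH were preincubated 2 min at 37°C. NAM was added at varied concentrations and run 30 min, then stopped with ice-cold methanol. N-oxide was measured by HILIC HPLC with UV at 254 nm against a standard curve. Km and Vmax came from a Michaelis-Menten nonlinear fit. Triplicates.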

B1: Cytochrome P450 2E1 (Homo sapiens) (protein)
chain: MSALGVTVALLVWAAFLLLVSMWRQVHSSWNLPPGPFPLPIIGNLFQLELKNIPKSFTRLAQRFGPVFTLYVGSQRMVVMHGYKAVKEALLDYKDEFSGRGDLPAFHAHRDRGIIFNNGPTWKDIRRFSLTTLRNYGMGKQGNESRIQREAHFLLEALRKTQGQPFDPTFLIGCAPCNVIADILFRKHFDYNDEKFLRLMYLFNENFHLLSTPWLQLYNNFPSFLHYLPGSHRKVIKNVAEVKEYVSERVKEHHQSLDPNCPRDLTDCLLVEMEKEKHSAERLYTMDGITVTVADLFFAGTETTSTTLRYGLLILMKYPEIEEKLHEEIDRVIGPSRIPAIKDRQEMPYMDAVVHEIQRFITLVPSNLPHEATRDTIFRGYLIPKGTVVVPTLDSVLYDNQEFPDPEKFKPEHFLNENGKFKYSDYFKPFSTGKRVCAGEGLARMELFLLLCAILQHFNLKPLVDPKDIDLSPIHIGFGCIPPRYKLCVIPRS
B1 gave a Km of 2980 µM and a Vmax of 6.01e-05 µmol/min/mg.
